How the values were obtained:
[1] = molecular target: T1, hpol κ (Homo sapiens, UniProt Q9UBT6); assay: Gel-based pol extension assay, hpol κ; type: biochemical
T1 sequence (Q9UBT6 19-526): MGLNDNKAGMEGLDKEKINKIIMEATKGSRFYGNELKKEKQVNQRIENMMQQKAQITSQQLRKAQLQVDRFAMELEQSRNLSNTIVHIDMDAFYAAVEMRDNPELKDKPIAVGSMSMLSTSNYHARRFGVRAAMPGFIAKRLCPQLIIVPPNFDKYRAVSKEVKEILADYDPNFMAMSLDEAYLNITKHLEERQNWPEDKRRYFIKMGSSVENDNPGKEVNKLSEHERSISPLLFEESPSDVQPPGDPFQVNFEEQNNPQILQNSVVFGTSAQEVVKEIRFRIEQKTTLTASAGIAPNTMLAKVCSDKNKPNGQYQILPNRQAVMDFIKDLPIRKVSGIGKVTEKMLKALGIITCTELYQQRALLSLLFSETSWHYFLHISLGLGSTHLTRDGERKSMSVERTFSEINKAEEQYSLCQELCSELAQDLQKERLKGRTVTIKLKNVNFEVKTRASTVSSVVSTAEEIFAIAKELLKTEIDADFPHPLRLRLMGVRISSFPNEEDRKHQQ
Procedure, shortened: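 Gel extension assay with hpol ι core (residues 1–446) or hpol κ core (residues 19–526). Enzyme 2 nM preincubated 5 min with increasing test compound in 50 mM HEPES pH 7.5, 50 mM NaCl, 1 mM DTT, 0.1 mg/mL BSA, 10% glycerol. Started at 37 °C with 200 nM FAM-labeled 13/18-mer primer–template, 10 μM each dNTP, 5 mM MgCl₂. Quench: 20 mM EDTA/95% formamide, 95 °C. Triplicate; IC50 mean ± SD.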

[2] = tested on: HAP-1 cells (hpol η-proficient, parental); assay: Cell viability; type: cell-based, human; details: for Combination index (CI) with CDDP: Chou–Talalay
Procedure, shortened: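 HAP-1 parental or CRISPR hpol η-null cells in IMDM with 10% FBS and 1% antibiotic/antimycotic, passage 8–10, seeded 5000 cells/well. Next day: CDDP 0–100 μM alone or with 0.1 or 1 μM test compound, 48 h. Cells washed twice in DPBS, then 2 μM Calcein-AM for 30 min at 25 °C; fluorescence ex 490/em 520 nm. Viability as % of untreated. […] Combination index by Chou–Talalay.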

[3] = molecular target: T2, hpol η (Homo sapiens, UniProt Q9Y253); assay: Gel-based pol extension assay, hpol η; type: biochemical; details: read-out: IC50, hpol η, gel-based assay; best-fit value (95% confidence interval), three experiments
T2 sequence (Q9Y253 1-437): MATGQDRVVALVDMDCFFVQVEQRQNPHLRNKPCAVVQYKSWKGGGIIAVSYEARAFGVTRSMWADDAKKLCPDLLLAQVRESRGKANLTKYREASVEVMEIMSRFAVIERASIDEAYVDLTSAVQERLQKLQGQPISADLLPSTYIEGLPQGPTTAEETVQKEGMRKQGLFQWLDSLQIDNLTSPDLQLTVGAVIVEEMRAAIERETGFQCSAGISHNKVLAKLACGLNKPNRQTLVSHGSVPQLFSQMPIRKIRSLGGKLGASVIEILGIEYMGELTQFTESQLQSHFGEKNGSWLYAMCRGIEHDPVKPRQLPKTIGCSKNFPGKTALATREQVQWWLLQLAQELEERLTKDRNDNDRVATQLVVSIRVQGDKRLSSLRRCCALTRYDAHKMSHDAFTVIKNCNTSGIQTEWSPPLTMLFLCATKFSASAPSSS

[4] = molecular target: T3, Dpo1 (Saccharolobus solfataricus, UniProt P26811); assay: Fluorescence-based pol activity assay, Dpo1; type: biochemical, Sulfolobus solfataricus; details: 20 μM PNR-7-02
T3 sequence (P26811 1-882): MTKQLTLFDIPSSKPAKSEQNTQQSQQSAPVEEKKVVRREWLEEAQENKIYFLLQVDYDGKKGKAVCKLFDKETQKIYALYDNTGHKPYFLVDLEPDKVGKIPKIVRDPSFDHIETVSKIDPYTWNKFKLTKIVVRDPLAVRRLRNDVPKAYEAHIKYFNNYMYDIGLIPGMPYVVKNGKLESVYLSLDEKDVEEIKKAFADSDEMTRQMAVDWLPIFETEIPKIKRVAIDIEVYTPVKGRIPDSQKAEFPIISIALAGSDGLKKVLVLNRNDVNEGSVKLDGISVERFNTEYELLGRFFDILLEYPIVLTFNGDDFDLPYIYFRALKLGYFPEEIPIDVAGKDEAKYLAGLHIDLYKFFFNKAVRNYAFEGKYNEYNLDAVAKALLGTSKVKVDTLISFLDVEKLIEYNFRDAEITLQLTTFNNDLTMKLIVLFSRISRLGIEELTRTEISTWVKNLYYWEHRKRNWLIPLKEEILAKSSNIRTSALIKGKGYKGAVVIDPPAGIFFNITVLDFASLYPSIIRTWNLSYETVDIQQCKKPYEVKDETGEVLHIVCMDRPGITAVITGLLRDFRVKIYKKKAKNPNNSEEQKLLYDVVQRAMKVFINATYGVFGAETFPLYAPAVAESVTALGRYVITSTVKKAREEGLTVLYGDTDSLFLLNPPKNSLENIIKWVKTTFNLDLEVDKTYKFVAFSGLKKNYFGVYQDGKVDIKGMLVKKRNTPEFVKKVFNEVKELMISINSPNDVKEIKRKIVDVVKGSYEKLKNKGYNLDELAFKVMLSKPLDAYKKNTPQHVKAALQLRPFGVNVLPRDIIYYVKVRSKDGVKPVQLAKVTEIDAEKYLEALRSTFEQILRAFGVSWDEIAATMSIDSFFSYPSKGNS

`O=C1NC(=S)NC(=O)C1=Cc1cn(Cc2ccc3ccccc3c2)c2ccc(Cl)cc12` [PNR-7-02, 5-((5-chloro-1-(naphthalen-2-ylmethyl)-1H-indol-3-yl)methylene)-2-thioxodihydropyrimidine-4,6-(1H,5H)-dione] was tested, and the “Increase in IC50 against hpol κ” value ([1]; gel-based assay, relative to hpol η / hRev1) was roughly 3 fold, the IC50 ([1]; read-out: IC50, hpol κ, gel-based assay, best-fit value (95% confidence interval), three experiments) was 22 µM and the “Combination index values with CDDP, hpol η-proficient cells (summary)” value ([2]; hpol η-proficient cells co-treated with PNR-7-02) was 0.4–0.6. For the same compound, the “Combination index (CI) with CDDP” value ([2]; parental HAP-1, 0.1 μM PNR-7-02) was 0.47, the “Combination index (CI) with CDDP” value ([2]; parental HAP-1, 1 μM PNR-7-02) was 0.59 and the “Decrease of CDDP EC50 on co-treatment with PNR-7-02” value ([2]; parental HAP-1, both concentrations of inhibitor (0.1 and 1 μM)) was greater than 2 fold. The EC50 ([2]; read-out: EC50, cell viability, PNR-7-02 alone, hpol η-proficient parental HAP-1, 48 h) was 4.6 µM, the IC50 [3] was 8 µM and the “Effect on catalysis by Dpo1” value [4] was “not affected at all”. For the same compound, the “Pol activity relative to DMSO control, Dpo1” value ([4]; mean (±SD)) was 118 (±15) %.
